# High-throughput results from PubChem BioAssay.
# Sampled rows, rich in hits. Any-hit rate of the full collection: about 2.4%.
# Rin1-Abl PPI inh = inhibitors of Rin1-Abl protein binding, primary screen, biochemical, TR-FRET. inhibition, % at 7.35 µM. Tyrosine-protein kinase ABL1 (Homo sapiens) + Ras and Rab interactor 1 (Homo sapiens), …. actives 0.4% (n = 360,000); in the data active = inhibition above about 5%, passing the limit was not always enough
# Rpn11 block = Rpn11 (PSMD14) deubiquitinase inhibitors, primary screen, biochemical, fluorescence polarization, uHTS. human 26S proteasome, Ub4-pepOG fluorescence polarization; 20S core pre-blocked with epoxomicin. actives 0.59% (n = 360,000). inhibition, % at 20 µM. 26S proteasome non-ATPase regulatory subunit 14 (Homo sapiens), O00487;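 active = inhibition at 20 µM, scaled to each plate's controls, above about 33%, limit read from the data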
# CSN deneddyl inh = inhibitors of CSN-mediated cullin deneddylation, primary screen, biochemical, fluorescence polarization, uHTS | COP9 signalosome complex subunit 5 (Homo sapiens), Q92905 | Purified CSN, SCF-Nedd8-OG deneddylation | inhibition, % at 12.5 µM | actives 0.38% (n = 360,000);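 active = pattern-corrected inhibition above about 35%, with an unprinted fluorescence ratio check between 0.5 and 1.5, limit read from the data, passing the limit was not always enough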;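 note: 0% = enzyme with substrate and 100% = substrate without enzyme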
#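 Test system: purified human Csn5 enzyme expressed in HEK293T cells. Amount: 0.24 nM enzyme. Reagent: SCFSkp2-Nedd8OG substrate at 10 nM final. Schedule: 90 min incubation of compound, enzyme and substrate at room temperature. Detection: fluorescence polarization. Read-out: % inhibition of substrate cleavage by Csn5.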
# Neddylation inh = inhibitors of cullin neddylation, primary screen, biochemical, TR-FRET, uHTS, NAE and Ubc12 | NEDD8-conjugating enzyme Ubc12 (Homo sapiens) + NEDD8-activating enzyme E1 regulatory … | inhibition, % at 25 µM | actives 0.58% (n = 360,000) | AID 651699, 2012; in the data active = inhibition above about 36%
# Target sequence (P61081 whole entry, looked up): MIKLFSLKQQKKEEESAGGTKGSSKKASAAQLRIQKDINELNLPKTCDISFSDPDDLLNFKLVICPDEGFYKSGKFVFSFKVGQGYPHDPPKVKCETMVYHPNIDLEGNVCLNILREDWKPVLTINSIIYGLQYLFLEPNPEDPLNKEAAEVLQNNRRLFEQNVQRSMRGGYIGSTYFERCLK
# Target sequence (Q13564 whole entry, looked up): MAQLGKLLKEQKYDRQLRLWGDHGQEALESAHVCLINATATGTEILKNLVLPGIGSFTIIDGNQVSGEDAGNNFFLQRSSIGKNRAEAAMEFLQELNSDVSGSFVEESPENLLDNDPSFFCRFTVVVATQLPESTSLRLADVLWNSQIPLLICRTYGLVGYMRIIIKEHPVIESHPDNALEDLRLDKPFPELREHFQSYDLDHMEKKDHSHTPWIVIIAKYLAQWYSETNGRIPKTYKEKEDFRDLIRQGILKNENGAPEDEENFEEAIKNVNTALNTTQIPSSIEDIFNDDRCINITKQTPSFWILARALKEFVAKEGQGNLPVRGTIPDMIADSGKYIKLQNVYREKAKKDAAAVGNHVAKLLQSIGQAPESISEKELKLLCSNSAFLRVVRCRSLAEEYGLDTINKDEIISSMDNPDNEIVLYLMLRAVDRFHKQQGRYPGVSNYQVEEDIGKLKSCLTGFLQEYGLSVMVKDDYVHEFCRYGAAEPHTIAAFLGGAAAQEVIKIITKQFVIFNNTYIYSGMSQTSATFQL
# TPT1 inhibitor = Candida albicans TPT1 enzyme inhibitors, primary screen, biochemical, fluorescence polarization; tRNA 2'-phosphotransferase TPT1 (Candida albicans SC5314); recombinant caTPT1, FP RNA substrate dephosphorylation; inhibition, % at 5 µM; actives 0.81% (n = 300,000);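 active = inhibition above the mean of all tested compounds plus 3 SD, set per screening campaign, cut at about 24% in these data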;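 note: plate controls were DMSO alone for no effect and ferristatin control at 100 nM for full effect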
# HNF4A DNA FP = change in binding of human HNF4A to DNA, primary screen, biochemical, fluorescence polarization, FITC-DNA. Hepatocyte nuclear factor 4-alpha (Homo sapiens), P41235. 1 h. actives 0.3% (n = 360,000). activity change, % at 10 µM; in the data active = activity change above about 30%, passing the limit was not always enough
# An asterisk follows results filed as active; x = no result given.
SMILES,Rin1-Abl PPI inh,Rpn11 block,CSN deneddyl inh,Neddylation inh,TPT1 inhibitor,HNF4A DNA FP
Cc1cccc(NC(=O)[C@H](NC(=O)[C@@H]2Cc3ccccc3CN2)c2ccccc2)c1,2.2,-3.6,-2.9,5.3,1.0,-2.7
C/C(=N/NC(=O)c1cc2ccccc2cc1O)c1ccco1,-3.2,15.5,7.4,21.4,5.8,0.9
Cc1ccccc1S(=O)(=O)NC(=O)C1(C)CCN1C(=O)C(C)(C)c1ccccc1 (configuration not stated),2.8,-9.4,1.4,0.9,x,38.8*
CCCCn1c(N)c(N(C)C(=O)c2ccccc2Oc2ccccc2)c(=O)[nH]c1=O,6.2,1.0,2.5,-9.5,x,0.2
CCCSC1=N/C(=C\c2ccc([N+](=O)[O-])o2)C(=O)S1,3.1,53.4*,39.1,-24.9,x,-24.3
O=c1[nH]cc(N=Cc2cc(Cl)cc(Cl)c2O)c(=O)[nH]1,4.0,-14.0,-0.8,41.6*,-2.5,-4.8
COc1ccc(Cn2c(N)c(C#N)c3nc4ccccc4nc32)cc1OC,-1.5,8.8,4.0,38.5*,11.9,3.4
COc1ccc(C(=O)n2cc(C(=O)c3cc(C)ccc3O)cn2)cc1OC,-1.7,9.4,-9.3,43.9*,3.7,-4.5
CC(/C=C1\SC(=S)N(NC(=O)c2cccc(O)c2)C1=O)=C\c1ccccc1,-0.5,-1.9,-0.6,-15.0,1.5,-0.7
Nc1ccc(S(=O)(=O)N2CCc3ccccc32)cc1,0.5,-21.7,0.2,-0.8,-0.1,84.9*
COC(=O)c1cccc(Nc2nc(-c3ccncc3)nc3ccccc23)c1,0.3,3.0,3.1,26.7,-6.0,29.9
O=C(CC(=O)c1ccccc1)CS(=O)(=O)c1ccccc1,0.0,-2.1,2.0,-3.1,x,1.6
COc1cc(NC(=O)N2c3ccccc3Sc3ccccc32)c(C(=O)O)cc1OC,0.9,-7.7,1.4,42.3*,-2.6,1.9
Clc1ccc2c(SCC3CO3)c3ccccc3nc2c1 (configuration not stated),-3.6,22.4,9.8,18.5,x,-6.7
COc1cc(/C=C/C(=O)OCC(=O)N2c3ccccc3CC2C)cc(OC)c1OC (configuration not stated),-0.2,3.6,2.5,35.3,x,-0.6
Cc1ccn2c(NC3CCCCC3)c(-c3ccc(SC4CCCCC4)cc3)nc2c1,x,x,19.4,x,x,54.2*
O=C(CSCc1c(F)cccc1F)Nc1ccccc1,-1.5,3.5,1.9,-1.4,-3.9,-0.3
CC(Nc1nc(-c2ccc(F)cc2)cs1)c1nc2cc(Cl)c(Cl)cc2n1CCCO (configuration not stated),0.8,-11.3,2.4,0.7,-1.5,2.8
O=C(Nc1cccc(-c2cn3ccccc3n2)c1)c1ccccc1,6.4,0.7,-5.6,1.6,1.2,-4.0
Cn1cnnc1SCC(=O)Nc1ccc(OCc2ccccc2)cc1,-3.3,7.4,49.8*,11.5,-3.1,2.8
CCN1CCN(C(=O)c2cnn3c(C(F)F)cc(-c4ccc(C)cc4)nc23)CC1,-1.6,-1.3,0.3,47.8*,-0.7,-1.8
S=C(NCc1cccnc1)Nc1ccc(Oc2ccc(Cl)cc2)cc1,-0.2,-0.3,-2.4,-13.3,4.1,-0.6
Cc1ccc(/C=N/NC(=S)NCCc2ccccc2)s1,3.5,1.9,1.7,42.0*,-0.2,-0.8
Cc1ccc(N(C(=O)c2snc(C(N)=O)c2N)C(CC(C)C)C(=O)NC2CCCC2)cc1 (configuration not stated),3.6,10.2,110.5*,31.5,-2.3,-2.5
Cc1cc(C)c2c(c1)CC(C)(C)CC2=O,1.8,1.5,-2.5,-3.2,x,56.8*
SMILES,Rin1-Abl PPI inh,Rpn11 block,CSN deneddyl inh,Neddylation inh,TPT1 inhibitor,HNF4A DNA FP
O=C(NN1C(=O)/C(=C/c2cc([N+](=O)[O-])ccc2O)SC1=S)c1ccccc1O,x,x,x,x,52.6*,x
CC(C)n1cc(C(=O)c2ccccc2O)cc(C#N)c1=O,-3.4,-1.8,7.6,1.6,-2.6,3.3
COc1ccc2cc1Oc1ccc(cc1)CC1c3c(cc(OC)c4c3Oc3cc5c(cc3O4)CCNC5C2)CCN1C (configuration not stated),7.4,5.1,3.7,-12.4,-1.1,99.7*
COc1ccccc1CCn1cnc(C)c1CC(C)C,x,x,61.8*,-0.1,x,2.9
COc1ccc(NC(=O)CCCN2C(=O)/C(=C\c3ccco3)SC2=S)cc1,-2.4,13.9,1.3,-17.1,10.8,11.4
COc1cc2c(cc1OC)-c1cc(Nc3ccc(F)cc3)nc(=O)n1CC2,-1.7,2.8,3.2,14.8,1.0,1.1
CCCCN1C(=O)C(=O)NC[C@H]1Cc1cccc2ccccc12,x,x,51.3*,-0.5,x,2.5
COc1cc(/C=C2\CCC(C)C3=C(c4cc(OC)c(OC)c(OC)c4)C(C#N)=C(N)OC32)cc(OC)c1OC (configuration not stated),1.7,x,74.9,17.8,x,77.6*
Cc1ccc(/C=C2\SC(=S)N(NS(=O)(=O)c3ccc(C)cc3)C2=O)cc1,-0.9,11.1,5.7,-16.1,3.9,0.6
COC(=O)CSc1nnc(CNC(=O)c2cc(OC)c(OC)c(OC)c2)n1C,0.4,3.3,-6.0,5.5,-1.3,28.4*
Cc1ccc2nc(N(CCN(C)C)C(=O)/C=C/c3cccs3)sc2c1,-1.0,2.5,-0.1,16.3,2.0,-0.2
Nc1nc(CN2CCCCCC2)nc(Nc2ccccc2)n1,-1.1,8.7,3.7,8.4,2.4,1.1
NS(=O)(=O)c1ccc(CCNCC(=O)N2CCC(Cc3ccccc3)CC2)cc1,-0.2,-0.8,1.7,5.1,-1.7,2.4
O=C(NC1CCSc2ccccc21)c1ccccc1Br (configuration not stated),0.1,2.4,2.5,-10.3,-0.9,3.6
NC(=S)Nc1cccc2cc3ccccc3cc12,-5.8,-47.9,-8.7,47.0*,-62.8,-25.8
CCOC(=O)C1=C(C)N=c2sc(=Cc3ccc(OCC(=O)O)cc3)c(=O)n2C1c1ccc(Cl)cc1 (configuration not stated),-0.6,x,35.0*,9.0,x,8.5
CCC(=O)N1CCc2cc(OC)c(OC)cc2C1COc1ccc(F)cc1 (configuration not stated),-0.4,0.5,2.7,7.0,-0.8,0.1
Cc1ccc(O)c(NS(=O)(=O)c2cccc3nsnc23)c1,-4.6,-11.4,-3.5,-41.5,-3.1,78.8*
O=C(NCCN1CCC(n2c(=O)[nH]c3ccccc32)CC1)c1cccs1,x,x,-3.7,-0.1,x,1.1
